Test results: ChEMBL document CHEMBL2046351, “Discovery of cyclic sulfone hydroxyethylamines as potent and selective β-site APP-cleaving enzyme 1 (BACE1) inhibitors: structure-based design and in vivo reduction of amyloid β-peptides” (J Med Chem, 2012)

Legend:
Mus musculus [1] = experiment: Antialzheimer activity in APP51/16 transgenic mouse expressing human APP51/16Npa and mouse Thy1 assessed as reduction in brain C99 level reduction at 180 umol/kg, po measured 4 hrs post dosing; assay type: functional; set-up: scale not given: the % may be the effect or the level left
Procedure, shortened: (§1)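 Hemizygous APP51/16 mice (human APP751 wild-type under murine Thy-1 cassette, C57BL/6 background) gavaged (10 mL/kg), decapitated at 4 h. Forebrain homogenized in TBS with protease inhibitors, 1% TX-100 extract, spun 100000 rpm 30 min 4 °C. Aβ40 by 6E10 electrochemiluminescence immunoassay against spiked nontransgenic extract standards; C99 by APP-C8 western blot, densitometry. Two-tailed Student's t test versus vehicle.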

Brain [2] = experiment: Drug uptake in APP51/16 transgenic mouse brain at 180 umol/kg, po measured 4 hrs post dosing by LC/MS/MS analysis; assay type: ADME, organism-based; settings: in vivo
Procedure, shortened: (§2)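 APP51/16 transgenic mice given oral gavage (10 mL/kg); blood and forebrain taken at 4 h postdose. Blood extracted by acetonitrile precipitation; brain homogenized in water, then acetonitrile-precipitated. LC-MS/MS quantitation against weighted linear calibration of analyte/internal standard area ratio.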

[3] = AUC (0 to infinity) in C57BL/6 mouse at 2 umol/kg, iv dosed in N-methyl pyrrolidone/blank plasma (10:90 v/v) by LC/MS/MS analysis; assay type: ADME, organism-based; set-up: dose 2 umol/kg, time infinity, route intravenous
Procedure, shortened: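 Male C57BL/6 mice got a single injection into the saphenous vein under light anaesthesia at 5 mL/kg. Blood was taken at 5 and 30 min and 1, 2, 4, 6 and 8 h (n = 3 per time). Blood was extracted by acetonitrile precipitation and quantified by LC-MS/MS against a weighted linear calibration. AUC came from noncompartmental analysis with 1/Y weighting.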

[4] = AUC (0 to infinity) in C57BL/6 mouse at 6 umol/kg, po dosed in HS15/propylenglycol/citrate buffer, pH 4.75, 50 mM (10/5/85, v/v/v) by LC/MS/MS analysis; assay type: ADME, organism-based; set-up: dose 6 umol/kg, time infinity, route oral; settings: plasma
Procedure, shortened: (§3)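 Male C57BL/6 mice were dosed by oral gavage at 10 mL/kg. Blood was sampled at 0.25, 0.5, 1, 2, 4 and 6 h postdose, extracted by acetonitrile precipitation and quantified by LC-MS/MS (typical LLOQ 0.4 ng/mL). AUCinf was obtained by noncompartmental analysis of concentration–time profiles, weighting 1/Y, with at least three terminal log-linear points.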

[5] = Blood clearance in C57BL/6 mouse at 2 umol/kg, iv dosed in N-methyl pyrrolidone/blank plasma (10:90 v/v) by LC/MS/MS analysis; assay type: ADME, organism-based
Procedure, shortened: (§4)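 Male C57BL/6 mice, saphenous vein injection under light anesthesia, 5 mL/kg. Blood at 5, 30 min and 1, 2, 4, 6, 8 h; brain at 5 min, 1, 4, 8 h; n = 3/time. LC-MS/MS after acetonitrile precipitation (brain water-homogenized). Noncompartmental analysis, 1/Y weighting, terminal slope from ≥3 points.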

[6] = Oral bioavailability in C57BL/6 mouse at 6 umol/kg dosed in HS15/propylenglycol/citrate buffer, pH 4.75, 50 mM (10/5/85, v/v/v) by LC/MS/MS analysis; assay type: ADME, organism-based; settings: in vivo
Procedure, shortened: (§5)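 Oral gavage (10 mL/kg) to male C57BL/6 mice with iv reference segment (2 μmol/kg, NMP/blank plasma 10:90). Noncompartmental analysis of LC-MS/MS blood profiles, 1/Y weighting; %F = dose-normalized oral AUC / dose-normalized iv AUC × 100, assuming linear pharmacokinetics between doses.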

Mus musculus [7] = experiment: Antialzheimer activity in APP51/16 transgenic mouse expressing human APP51/16Npa and mouse Thy1 assessed as reduction in amyloid beta (1 to 40) reduction at 180 umol/kg, po measured 4 hrs post dosing; assay type: functional; set-up: scale not given: the % may be the effect or the level left; procedure, shortened: as §1
[8] = Drug uptake in C57BL/6 mouse blood at 60 umol/kg, po dosed in HS15/propylenglycol/citrate buffer, pH 4.75, 50 mM (10/5/85, v/v/v) measured 4 hrs post dosing by LC/MS/MS analysis; assay type: ADME, organism-based; settings: read-out: Drug uptake
Procedure, shortened: (§6)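 Male C57BL/6 mice dosed by oral gavage, 10 mL/kg. Blood sampled 0.25, 0.5, 1, 2, 4, 6 h; brain at 1 and/or 4 h; n = 3 per time. Blood acetonitrile-precipitated, brain water-homogenized then precipitated; LC-MS/MS with weighted linear calibration.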

[9] = Half life in C57BL/6 mouse at 2 umol/kg, iv dosed in N-methyl pyrrolidone/blank plasma (10:90 v/v) by LC/MS/MS analysis; assay type: ADME, organism-based; procedure, shortened: as §4
[10] = Volume of distribution at steady state in C57BL/6 mouse at 2 umol/kg, iv dosed in N-methyl pyrrolidone/blank plasma (10:90 v/v) by LC/MS/MS analysis; assay type: ADME, organism-based; settings: read-out: Vdss; procedure, shortened: as §4
MDR1 (human) [11] = experiment: Apparent permeability across MDCK cells expressing human MDR1 at 5 uM after 2 hrs by LC-MS analysis; assay type: ADME, cell-based, Canis lupus familiaris; settings: dog
Procedure, shortened: (§7)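 MDCK cells retrovirally transduced with human MDR1, seeded on transwells ≥3 days; bidirectional transport at 5 μM, 2 h, 37 °C, LC/MS quantitation. Papp = (dQ/dt)/(A·C0), A 0.11 cm2; ER = Papp B>A / Papp A>B. Means of at least three experiments.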

[12] = Drug uptake in APP51/16 transgenic mouse blood at 180 umol/kg, po measured 4 hrs post dosing by LC/MS/MS analysis; assay type: ADME, organism-based; settings: read-out: Drug uptake; procedure, shortened: as §2
[13] = AUC (0 to infinity) in C57BL/6 mouse at 60 umol/kg, po dosed in HS15/propylenglycol/citrate buffer, pH 4.75, 50 mM (10/5/85, v/v/v) by LC/MS/MS analysis; assay type: ADME, organism-based; set-up: dose 60 umol/kg, route oral, time infinity; settings: plasma; procedure, shortened: as §3
Brain [14] = experiment: Drug uptake in C57BL/6 mouse brain at 60 umol/kg, po dosed in carboxymethyl cellulose 0.5% w/v in water/Tween 80 (99.5/0.5, v/v) measured 1 hr post dosing by LC/MS/MS analysis; assay type: ADME, organism-based; settings: in vivo; procedure, shortened: as §6
[15] = Ratio of drug uptake in brain to blood in C57BL/6 mouse at 6 umol/kg, po dosed in carboxymethyl cellulose 0.5% w/v in water/Tween 80 (99.5/0.5, v/v) measured 4 hrs post dosing by LC/MS/MS analysis; assay type: ADME, organism-based; procedure, shortened: as §6
MDR1 (human) [16] = experiment: Efflux ratio of permeability from basolateral to apical over apical to basolateral side of MDCK cells expressing human MDR1 at 5 uM after 2 hrs by LC/MS analysis; assay type: ADME, cell-based, Canis lupus familiaris; settings: dog; procedure, shortened: as §7
[17] = Ratio of drug uptake in brain to blood in C57BL/6 mouse at 2 umol/kg, iv dosed in N-methyl pyrrolidone/blank plasma (10:90 v/v) measured 4 hrs post dosing by LC/MS/MS analysis; assay type: ADME, organism-based; procedure, shortened: as §4
[18] = Ratio of drug uptake in brain to blood in C57BL/6 mouse at 6 umol/kg, po dosed in carboxymethyl cellulose 0.5% w/v in water/Tween 80 (99.5/0.5, v/v) measured 1 hr post dosing by LC/MS/MS analysis; assay type: ADME, organism-based; procedure, shortened: as §6
Beta-secretase 1 = Beta-secretase 1 (Homo sapiens, UniProt P56817)
[19] = Oral bioavailability in C57BL/6 mouse at 6 umol/kg dosed in carboxymethyl cellulose 0.5% w/v in water/Tween 80 (99.5/0.5, v/v) by LC/MS/MS analysis; assay type: ADME, organism-based; settings: in vivo; procedure, shortened: as §5
Brain [20] = experiment: Drug uptake in C57BL/6 mouse brain at 2 umol/kg, iv dosed in N-methyl pyrrolidone/blank plasma (10:90 v/v) measured 4 hrs post dosing by LC/MS/MS analysis; assay type: ADME, organism-based; settings: in vivo; procedure, shortened: as §4

Sequence of Beta-secretase 1 (P56817 whole entry): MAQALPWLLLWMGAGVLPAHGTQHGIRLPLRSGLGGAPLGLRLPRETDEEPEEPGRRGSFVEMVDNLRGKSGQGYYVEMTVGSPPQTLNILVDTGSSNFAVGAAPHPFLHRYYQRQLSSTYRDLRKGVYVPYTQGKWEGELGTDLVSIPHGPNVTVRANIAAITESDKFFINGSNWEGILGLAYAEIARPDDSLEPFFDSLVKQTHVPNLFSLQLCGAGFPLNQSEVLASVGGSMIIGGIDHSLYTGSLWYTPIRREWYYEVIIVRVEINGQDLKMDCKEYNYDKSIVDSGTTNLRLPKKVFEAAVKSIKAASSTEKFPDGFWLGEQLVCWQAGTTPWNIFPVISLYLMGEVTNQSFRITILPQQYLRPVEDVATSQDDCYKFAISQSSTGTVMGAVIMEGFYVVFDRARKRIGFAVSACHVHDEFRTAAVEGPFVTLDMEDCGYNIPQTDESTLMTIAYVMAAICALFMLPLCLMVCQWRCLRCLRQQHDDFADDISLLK

| Structure (SMILES) | Activity (Mus musculus [1]) [%] | Drug uptake (Brain [2]) [nmol/g] | AUC(0-inf) [3] [µM·h] | clearance [5] [mL/min/kg] | Activity (Mus musculus [7]) [%] | half-life [9] [h] | Vd [10] [L/kg] | Papp at 2 h, 5 µM (MDR1 (human) [11]) [×10⁻⁶ cm/s] | concentration at 4 h [12] [µM] | other results |
| --- | --- | --- | --- | --- | --- | --- | --- | --- | --- | --- |
| CC(C)(C)c1cccc(CN[C@H]2CS(=O)(=O)C[C@@H](Cc3cc(F)c(N)c(OC(C(F)(F)F)C(F)(F)F)c3)[C@@H]2O)c1 | 22 | 1.5 | 0.407 | 82 | 6 | 2.9 | 16.3 | 3 | 3.7 | AUC(0-inf) [4]: 0.398 µM·h; bioavailability [6]: 32%; concentration at 4 h [8]: 0.19 µM; AUC(0-inf) [13]: 4.07 µM·h |
| CC(C)(C)c1cccc(CN[C@H]2CS(=O)(=O)C[C@@H](Cc3cc(F)c(N)c(OCC(F)(F)F)c3)[C@@H]2O)c1 | 34 | 1.8 | 0.3 | 111 | 31 | 1.4 | 7.2 | 25 | 10.2 | Drug uptake (Brain [14]): 1.19 nmol/g; Kp at 4 h [15]: 11; efflux ratio at 2 h, 5 µM (MDR1 (human) [16]): 5; Kp at 4 h [17]: 1; Kp at 1 h [18]: 2.7; IC50 (Beta-secretase 1): 6 nM; bioavailability [19]: 52%; Drug uptake (Brain [20]): 0.01 nmol/g |
